The record followed here is PubChem BioAssay.

Each structure is given as a SMILES string. Calls of active or inactive are those of the source.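 The calls were made as follows, unless noted: active = viability at or below 10% of carrier control in both of two separate runs; inconclusive = viability at or below 10% in only one of the two runs; inactive = the rest.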

A short description of test [1]: reducers of endogenous Her2 protein level, primary screen, SKBR3 breast tumor cells, AlphaScreen, ATP viability (AID 461;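 active = Her2 level under about 52% in both replicate screens, with viability over 70% of control, limit read from the data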;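 as to Her2 level: lower value means less Her2 protein in the cells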;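 as to viability: percent of carrier control wells set as 100% viability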). As to conditions: 18-24 h, measured here: SKBR3 viability, ATP luminescence, at 10 µM. (In general: Bead proximity is the source of the signal in Alpha formats.)
Test [2] deals with Receptor tyrosine-protein kinase erbB-2 (Homo sapiens) (UniProt P04626). The description is as above. The following applies: 18-24 h, at 10 µM, stronger effect = lower value.
The nature of test [3]: SK-BR-3 cell growth inhibitors, pilot screen, 24 h, human (AID 572).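 Also: compound exposure lasted between 18 and 24 h rather than exactly 24 h; 100% = carrier-treated control wells.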 The following applies: SK-BR-3 viability, CellTiter-Glo luminescence, at 10 µM, stronger effect = lower value. (Cellular ATP, detected with luciferase, serves as a proxy for viable cell number.)
Test [4] is described as follows: HUVEC growth inhibition – cell-based, human, primary screen (AID 575;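 active = viability at or below 30% in both replicate assays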;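 also: 100% = median of untreated cell wells with 0.1% DMSO on each plate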). As to conditions: HUVEC proliferation, CellTiter-Glo luminescence, 72 h; at 10 µM; stronger effect = lower value. In outline:
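Assay system: primary human umbilical vein endothelial cells / Buffer or medium: endothelial basal medium with 2% FBS plus growth supplements / Compound dosing: one dose, 10 µM final, 0.1% DMSO / Timing: 72 h treatment at 37 °C / Signal: CTG luminescence / Benchmarks: 32 DMSO-only cell-control wells (high), 32 MePR drug-control wells (low) per plate / Plate: collagen-coated 384-well format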

The nature of test [5]: growth inhibitors of H69AR lung tumor, primary screen, human, duplicate replicates (AID 580;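 active = viability at or under a set limit in both replicates, limit being median viability minus 3 SD, cut at about 48% in these data, passing the limit was not always enough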;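 also: 100% = mean luminescence of untreated wells and 0% = no signal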). The following applies: H69AR lung tumor cells viability, ATP luminescence, 72 h; at 10 µM; stronger effect = lower value.
A short description of test [6]: reversal of MRP1-mediated doxorubicin resistance, pilot screen, H69AR cells, doxorubicin co-treatment (AID 601;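 active = viability loss from added drug above about 55%, and viability with drug at most 40%, in both replicates, limit read from the data, passing the limit was not always enough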). As to conditions: CellTiter-Glo, 72 h, at 10 µM; for differential viability (reversal): stronger effect = higher value.
Test [7] can be described thus: 384-well plate pilot, post-Golgi transport modulator project, inhibition of yeast transport mutant growth (AID 636; in the data active = inhibition above about 31%). As to conditions: absorbance 615 nm, about 18 h, stronger effect = higher value.
The nature of test [8]: growth suppression of yeast trafficking mutant, preliminary HTS, modulators of trafficking downstream of Golgi apparatus project, 1536-format plate, OD 615 nm (AID 637; in the data active = inhibition above about 30%). As to conditions: yeast transport mutant growth, absorbance 615 nm, 18 h; stronger effect = higher value.
Setting [9] is: H69AR cells + 2 uM doxorubicin, measured here: viability with 2 uM doxorubicin, stronger effect = lower value.
The mark [10] stands for this setting: H69AR cells, compound alone cytotoxicity.

Receptor tyrosine-protein kinase erbB-2 (Homo sapiens), sequence (P04626 whole entry, looked up): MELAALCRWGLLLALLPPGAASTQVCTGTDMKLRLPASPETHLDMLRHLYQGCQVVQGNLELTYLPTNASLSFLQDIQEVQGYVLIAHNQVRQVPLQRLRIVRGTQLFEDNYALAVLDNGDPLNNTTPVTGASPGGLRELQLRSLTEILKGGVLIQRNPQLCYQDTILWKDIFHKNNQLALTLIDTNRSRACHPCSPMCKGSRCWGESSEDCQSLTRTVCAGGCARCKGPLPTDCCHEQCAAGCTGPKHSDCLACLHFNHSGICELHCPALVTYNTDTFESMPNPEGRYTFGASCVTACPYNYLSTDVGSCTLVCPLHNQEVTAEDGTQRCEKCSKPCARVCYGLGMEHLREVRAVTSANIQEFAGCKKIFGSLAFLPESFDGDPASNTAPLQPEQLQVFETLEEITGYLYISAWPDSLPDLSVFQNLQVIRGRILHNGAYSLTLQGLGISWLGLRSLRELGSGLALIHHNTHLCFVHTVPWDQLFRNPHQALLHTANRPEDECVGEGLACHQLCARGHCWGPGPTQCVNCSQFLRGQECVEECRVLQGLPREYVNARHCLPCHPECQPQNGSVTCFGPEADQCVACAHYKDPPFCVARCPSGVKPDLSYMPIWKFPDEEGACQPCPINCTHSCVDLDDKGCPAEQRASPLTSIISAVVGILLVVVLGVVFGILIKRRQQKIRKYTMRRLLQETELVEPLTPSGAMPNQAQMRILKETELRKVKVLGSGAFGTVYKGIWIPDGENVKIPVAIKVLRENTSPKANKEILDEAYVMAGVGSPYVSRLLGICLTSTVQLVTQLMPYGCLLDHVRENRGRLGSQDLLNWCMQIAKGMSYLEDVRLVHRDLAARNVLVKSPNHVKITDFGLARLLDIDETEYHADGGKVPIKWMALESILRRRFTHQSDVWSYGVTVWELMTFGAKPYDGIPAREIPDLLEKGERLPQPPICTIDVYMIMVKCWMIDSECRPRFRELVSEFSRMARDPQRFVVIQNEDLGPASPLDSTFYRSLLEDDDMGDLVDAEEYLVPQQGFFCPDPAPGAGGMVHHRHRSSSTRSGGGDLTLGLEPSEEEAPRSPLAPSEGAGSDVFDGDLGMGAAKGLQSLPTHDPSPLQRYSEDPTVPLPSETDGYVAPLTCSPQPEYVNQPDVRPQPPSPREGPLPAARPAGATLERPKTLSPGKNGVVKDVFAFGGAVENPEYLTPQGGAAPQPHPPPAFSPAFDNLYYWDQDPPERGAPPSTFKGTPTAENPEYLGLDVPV

Turning to `COc1ccc(N2CCN(c3nc4c(c(=O)[nH]c(=O)n4C)n3CCCc3ccccc3)CC2)cc1`, the viability (commonly a read-out of living cells in per cent, often relative to untreated cells) is 120% in test [1]; 120% (inactive) in test [3]; 94% (inactive) in test [4]; 84.9% (inactive) in test [5]; 87% in test [6] (setting [9]); 84.9% in test [6] (setting [10]). Also, the Her2 level in test [2] is 102% (inactive). The differential viability (reversal) in test [6] (H69AR cells + 2 uM doxorubicin) is -2.09% (inactive). Besides, the inhibition (usually the change of the read-out against control, counted positive when it falls) in test [7] is -6.8% (inactive); in test [8] it was 0.48% (inactive).
Consider `CCOC(=O)C(NC(=O)OC(C)C)(Nc1nccs1)C(F)(F)F` (stereo not given), for which the viability is 89.5% in test [1]; 89.5% (inactive) in test [3]; 103% (inactive) in test [4]; 110% (inactive) in test [5]; 97.6% in test [6] (setting [9]); 110% in test [6] (setting [10]). Also, the Her2 level in test [2] was 96.5% (inactive). Besides, the differential viability (reversal) in test [6] (H69AR cells + 2 uM doxorubicin) is 12% (inactive). The inhibition was -4.29% (inactive) in test [7] and 4.44% (inactive) in test [8].
For the molecule `COC(=O)c1ccc(NC(=O)C(C)N2C(=O)c3ccccc3C2=O)cc1` (stereo not given), the viability is 109% in test [1]; 109% (inactive) in test [3]; 108% (inactive) in test [4]; 108% (inactive) in test [5]; 92.8% in test [6] (setting [9]); 108% in test [6] (setting [10]). The Her2 level in test [2] is 94% (inactive). Moreover, the differential viability (reversal) in test [6] (H69AR cells + 2 uM doxorubicin) is 14.8% (inactive). The values for the inhibition in test [7] and in test [8] were 0.41% (inactive) and -3.65% (inactive), respectively.
On to `Cc1ccc(-c2cc(C(F)(F)F)n3ncc(C(=O)O)c3n2)cc1`, for which the viability was 91% in test [1]; 91% (inactive) in test [3]; 113% (inactive) in test [4]; 99.7% (inactive) in test [5]; 92.4% in test [6] (setting [9]); 99.7% in test [6] (setting [10]). Further, the Her2 level in test [2] is 90.5% (inactive). For the same molecule, the differential viability (reversal) in test [6] (H69AR cells + 2 uM doxorubicin) is 7.33% (inactive). Further, the inhibition in test [7] is -7.87% (inactive); in test [8], 0.48% (inactive).
`COc1cc(C(=O)Nc2ccc(-n3cnnn3)c(C)c2)cc(OC)c1OC`: the viability is 105% in test [1]; 105% (inactive) in test [3]; 99.8% (inactive) in test [4]; 74% (inactive) in test [5]; 98.8% in test [6] (setting [9]); 74% in test [6] (setting [10]). Further, the Her2 level in test [2] was 95.5% (inactive). In addition, the differential viability (reversal) in test [6] (H69AR cells + 2 uM doxorubicin) was -24.8% (inactive). Besides, the inhibition was -2.08% (inactive) in test [7] and -7.3% (inactive) in test [8].
On to `O=C(Oc1ccc(Cl)cc1N1C(=O)CCC1=O)c1ccco1`, for which the viability in test [1] is 96.5%; in test [3], 96.5% (inactive); in test [4], 78% (inactive); in test [5], 90.9% (inactive); in test [6] (setting [9]), 87.3%; in test [6] (setting [10]), 90.9%. The Her2 level in test [2] is 74% (inactive). In addition, the differential viability (reversal) in test [6] (H69AR cells + 2 uM doxorubicin) is 3.6% (inactive). The inhibition in test [7] is -3.65% (inactive); in test [8] it was 2.46% (inactive).
In the case of `Cc1cc(C(=O)N2CCN(c3ncccn3)CC2)cs1`, the viability in test [1] was 90%; in test [3], 90% (inactive); in test [4] it was 104% (inactive); in test [5], 102% (inactive); in test [6] (setting [9]) it was 90.8%; in test [6] (setting [10]), 102%. Besides, the Her2 level in test [2] was 94.5% (inactive). In test [6] (H69AR cells + 2 uM doxorubicin), the differential viability (reversal) is 11.2% (inactive). In addition, the inhibition was -5.87% (inactive) in test [7] and -1.15% (inactive) in test [8].
For the molecule `COc1cccc(Oc2cnc(N)nc2-c2ccc(OC)cc2O)c1`, the viability in test [1] was 91.5%; in test [3] it was 91.5% (inactive); in test [4], 67.1% (inactive); in test [5], 10.8% (active); in test [6] (setting [9]) it was 58.2%; in test [6] (setting [10]), 10.8%. The Her2 level in test [2] was 74.5% (inactive). Moreover, in test [6] (H69AR cells + 2 uM doxorubicin), the differential viability (reversal) was -47.3% (inactive). Further, the results for the inhibition in test [7] and in test [8] were -0.52% (inactive) and -5.5% (inactive), respectively.
As for `CCC(C)NC(=O)CC1Oc2ccc(C)cc2NC1=O` (stereo not given), the viability in test [1] is 105%; in test [3], 105% (inactive); in test [4], 90.3% (inactive); in test [5] it was 91.7% (inactive); in test [6] (setting [9]), 94.2%; in test [6] (setting [10]) it was 91.7%. Further, the Her2 level in test [2] is 99% (inactive). Moreover, in test [6] (H69AR cells + 2 uM doxorubicin), the differential viability (reversal) is -2.57% (inactive). The inhibition in test [7] is 0.13% (inactive); in test [8] it was -3.28% (inactive).
Take `CC(=O)C1=C(C)NC(C)=C(C(C)=O)C1c1cccs1`: the viability in test [1] is 99%; in test [3], 99% (inactive); in test [4], 84.8% (inactive); in test [5] it was 87% (inactive); in test [6] (setting [9]), 81.7%; in test [6] (setting [10]), 87%. Besides, in test [2], the Her2 level was 86% (inactive). The differential viability (reversal) in test [6] (H69AR cells + 2 uM doxorubicin) was 5.3% (inactive). The figures for the inhibition in test [7] and in test [8] were -2.08% (inactive) and -4% (inactive), respectively.
Take `O=C(OCC#CCSc1nnc(-c2ccncc2)o1)c1cccs1`: the viability is 118% in test [1]; 118% (inactive) in test [3]; 88.2% (inactive) in test [4]; 82% (inactive) in test [5]; 83.3% in test [6] (setting [9]); 82% in test [6] (setting [10]). The Her2 level in test [2] is 102% (inactive). The differential viability (reversal) in test [6] (H69AR cells + 2 uM doxorubicin) was -1.25% (inactive). Also, the figures for the inhibition in test [7] and in test [8] were -4.67% (inactive) and 1.43% (inactive), respectively.
Consider `CCOC(=O)C1CCN(C(=O)CSc2n[nH]c(=O)[nH]c2=O)CC1`, for which the viability in test [1] is 109%; in test [3], 109% (inactive); in test [4], 94.6% (inactive); in test [5] it was 102% (inactive); in test [6] (setting [9]), 96.7%; in test [6] (setting [10]) it was 102%. For the same molecule, in test [2], the Her2 level is 90% (inactive). Moreover, the differential viability (reversal) in test [6] (H69AR cells + 2 uM doxorubicin) is 5.61% (inactive). In addition, the inhibition was -8.51% (inactive) in test [7] and 3.67% (inactive) in test [8].
Turning to `CC1CCC(C(=O)NC(C(=O)NCCN2CCC(C)CC2)C(C)C)CC1` (stereo not given), the viability in test [1] was 126%; in test [3], 126% (inactive); in test [4] it was 87.6% (inactive); in test [5], 81.3% (inactive); in test [6] (setting [9]) it was 87.9%; in test [6] (setting [10]), 81.3%. Moreover, the Her2 level in test [2] was 107% (inactive). The differential viability (reversal) in test [6] (H69AR cells + 2 uM doxorubicin) was -6.62% (inactive). The inhibition in test [7] is -1.04% (inactive); in test [8], 13.9% (inactive).
`O=C1c2ccccc2C(=O)N1C/C=C/c1ccccc1`: the viability in test [1] is 81%; in test [3] it was 81% (inactive); in test [4] it was 78.2% (inactive); in test [5] it was 96.7% (inactive); in test [6] (setting [9]), 89.5%; in test [6] (setting [10]), 96.7%. In addition, in test [2], the Her2 level was 75% (inactive). In test [6] (H69AR cells + 2 uM doxorubicin), the differential viability (reversal) is 7.29% (inactive). In addition, the inhibition in test [7] was -3.47% (inactive); in test [8], -1.29% (inactive).
With `Cc1nnc(SCCn2c(N3CC(C)CC(C)C3)nc3c2c(=O)n(C)c(=O)n3C)s1` (stereo not given), the viability in test [1] was 106%; in test [3] it was 106% (inactive); in test [4] it was 93.8% (inactive); in test [5] it was 95.9% (inactive); in test [6] (setting [9]), 98.2%; in test [6] (setting [10]), 95.9%. In addition, the Her2 level in test [2] was 99.5% (inactive). In addition, the differential viability (reversal) in test [6] (H69AR cells + 2 uM doxorubicin) is -2.37% (inactive). Further, the inhibition in test [7] was 0.26% (inactive); in test [8] it was 24.7% (inactive).
For the molecule `COc1cccc(N2C(=O)C(O)=C(C(C)=O)C2c2ccc(OC)c(OC)c2)c1` (stereo not given), the viability in test [1] is 94.5%; in test [3], 94.5% (inactive); in test [4], 109% (inactive); in test [5] it was 100% (inactive); in test [6] (setting [9]) it was 93%; in test [6] (setting [10]), 100%. Also, the Her2 level in test [2] was 94% (inactive). The differential viability (reversal) in test [6] (H69AR cells + 2 uM doxorubicin) was 7.03% (inactive). The inhibition in test [7] is 0.26% (inactive); in test [8] it was 4.75% (inactive).
